These results are taken from ChEMBL document CHEMBL4017487, “Design and Synthesis of γ- and δ-Lactam M1 Positive Allosteric Modulators (PAMs): Convulsion and Cholinergic Toxicity of an M1-Selective PAM with Weak Agonist Activity” (J Med Chem, 2017).

Calls of active or inactive are those of the source. The rule behind the calls is not given here.

Data set [1] can be described thus: Unbound plasma concentration in iv or po dosed mouse. It is filed as ADME, organism-based.
For data set [2], the target named is Muscarinic acetylcholine receptor M3 (Homo sapiens, UniProt P20309). As to the kind of experiment: Positive allosteric modulation of human muscarinic acetylcholine receptor M3 expressed in CHO cells assessed as increase in acetylcholine-induced calcium mobilization up to 10 uM preincubated for 10 mins followed by acetylcholine addition by Fluo-8-AM dye based FLIPR assay. It is filed as cell-based. Put shortly: (§1)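 Recombinant functional human M2–M5 assays, each run in agonist and PAM modes at concentrations up to 10 μM.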

In data set [3] the target is T1, Muscarinic acetylcholine receptor M5 (Homo sapiens, UniProt P08912).
T1 sequence (P08912 whole entry): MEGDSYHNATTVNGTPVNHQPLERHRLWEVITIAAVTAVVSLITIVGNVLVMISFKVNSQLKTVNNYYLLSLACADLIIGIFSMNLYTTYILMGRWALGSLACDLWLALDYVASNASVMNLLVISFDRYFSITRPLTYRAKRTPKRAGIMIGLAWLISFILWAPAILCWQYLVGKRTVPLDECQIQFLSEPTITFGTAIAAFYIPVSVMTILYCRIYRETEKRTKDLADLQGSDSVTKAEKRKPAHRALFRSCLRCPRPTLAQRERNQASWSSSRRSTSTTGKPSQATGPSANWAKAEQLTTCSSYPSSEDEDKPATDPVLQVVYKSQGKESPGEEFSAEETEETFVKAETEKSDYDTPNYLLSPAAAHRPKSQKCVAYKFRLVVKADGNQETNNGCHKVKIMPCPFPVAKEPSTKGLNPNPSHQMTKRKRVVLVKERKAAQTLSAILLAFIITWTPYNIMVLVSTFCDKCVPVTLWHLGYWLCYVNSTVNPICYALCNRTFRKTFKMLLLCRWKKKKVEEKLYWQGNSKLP
As to the kind of experiment: Agonist activity at human muscarinic acetylcholine receptor M5 expressed in CHO cells assessed as increase in calcium mobilization incubated for 10 mins by Fluo-8-AM dye based FLIPR assay. The format is cell-based. Put shortly:
as §1

The subject of data set [4] is Canis familiaris. As to the kind of experiment: Cholinergic toxicity in dog assessed as salivation at 15 mg/kg, po administered as single dose using spray dried dispersion formulation after 1 hr. Conditions: in vivo. The format is organism-based, Canis lupus familiaris. Put shortly: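 Dog single oral dose escalation: 1/sex at 5 mg/kg for each formulation; 1 female at 15 mg/kg. Spray-dried dispersion: 23% drug loading with 0.5% methylcellulose and 100 mM citrate buffer. Clinical signs timed in approximate hours postdose; unbound plasma Cmax.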

Data set [5] addresses T2, Muscarinic acetylcholine receptor M1 (Homo sapiens, UniProt P11229).
T2 sequence (P11229 whole entry): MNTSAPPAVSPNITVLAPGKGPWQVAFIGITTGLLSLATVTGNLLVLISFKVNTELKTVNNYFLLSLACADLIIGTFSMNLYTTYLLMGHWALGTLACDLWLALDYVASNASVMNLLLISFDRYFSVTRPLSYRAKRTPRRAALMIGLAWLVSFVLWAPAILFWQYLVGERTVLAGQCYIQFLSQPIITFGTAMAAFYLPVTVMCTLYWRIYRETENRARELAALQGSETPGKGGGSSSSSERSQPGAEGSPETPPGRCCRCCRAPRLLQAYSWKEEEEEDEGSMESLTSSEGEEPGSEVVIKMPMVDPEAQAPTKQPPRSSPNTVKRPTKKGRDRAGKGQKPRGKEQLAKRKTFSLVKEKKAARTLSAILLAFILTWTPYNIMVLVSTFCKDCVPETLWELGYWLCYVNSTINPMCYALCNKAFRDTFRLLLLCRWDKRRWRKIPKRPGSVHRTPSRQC
Put plainly: Agonist activity at human muscarinic acetylcholine receptor M1 expressed in CHO cells assessed as increase in calcium mobilization at 30 uM incubated for 10 mins by Fluo-8-AM dye based FLIPR assay relative to acetylcholine. The format is cell-based.

The target in data set [6] is T2, Muscarinic acetylcholine receptor M1. As to the kind of experiment: Activity at human muscarinic acetylcholine receptor M1 expressed in CHO cells assessed as increase in acetylcholine-induced calcium mobilization incubated for 10 mins by Fluo-8-AM dye based FLIPR assay. The format is ADME, cell-based. A digest of the protocol:
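Calcium-mobilization potentiation assay read on a FLIPR plate reader in the presence of an EC20 concentration of ACh. EC50 is the geometric mean of at least three experiments.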

Data set [7] has the same target. As to the kind of experiment: Positive allosteric modulation of human muscarinic acetylcholine receptor M1 expressed in CHO cells assessed as increase in acetylcholine-induced beta-arrestin recruitment by measuring functional co-operativity with acetylcholine. It is filed as ADME, cell-based.
For data set [8] the target is unchanged. As to the kind of experiment: Ratio of positive allosteric modulation of human muscarinic acetylcholine receptor M1 expressed in CHO cells assessed as increase in acetylcholine-induced beta-arrestin recruitment by measuring functional co-operativity with acetylcholine to Kb for human muscarinic acetylcholine receptor M1 expressed in CHO cells assessed as increase in beta-arrestin recruitment. The format is ADME, cell-based.

Another data set deals with Brain. As to the kind of experiment: Unbound brain concentration in amphetamine-induced hyperlocomotion C57BL/6 mouse at 0.3 mg/kg, sc measured after 1 hr by LC-MS/MS analysis. The format is ADME, organism-based. Conditions: in vivo. Put shortly:
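Satellite group of C57BL/6 mice from the amphetamine-stimulated locomotor study, N = 2/dose at 0.32, 1 and 3.2 mg/kg. Dosed sc as a solution in 10/90 Cremophor/water. Unbound plasma and brain concentrations measured at T = 1 h.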

The subject of data set [9] is Rattus norvegicus. As to the kind of experiment: Reversal of scopolamine-induced memory impairment in Wistar rat assessed as […] in hidden platform during 5 days training period at 0.32 to 3.2 mg/kg, sc administered 15 mins prior to test for 5 consecutive days followed by scopolamine challenge 30 mins prior to test by Morris water maze test. The format is functional, organism-based.

The subject of data set [10] is Plasma. Put plainly: Unbound plasma concentration in scopolamine-induced memory impairment Wistar rat model at 1 mg/kg, sc measured after 1.25 hrs by LC-MS/MS analysis. It is filed as ADME, organism-based. Conditions: in vivo. Put shortly:
(§2)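 Rats from a satellite group of the scopolamine (0.32 mg/kg) Morris water maze study, N = 2/dose. Dosed sc as a solution in 20% hydroxypropyl β-cyclodextrin. Compound concentrations measured in plasma only at T = 1.25 h.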

Data set [11] deals with Plasma. As to the kind of experiment: Unbound plasma concentration in scopolamine-induced memory impairment Wistar rat model at 3.2 mg/kg, sc measured after 1.25 hrs by LC-MS/MS analysis. It is filed as ADME, organism-based. Conditions: in vivo. A digest of the protocol: as §2
For data set [12], the system named is Rattus norvegicus. Put plainly: Unbound AUC (0 to 24 hrs) in rat plasma at 1 mg/kg, po administered as single dose. It is filed as ADME, organism-based. Conditions: in vivo. A digest of the protocol:
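Rats (3/sex/dose) dosed orally once, 1 or 5 mg/kg as a 0.5% methylcellulose suspension.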

The subject of data set [13] is Rattus norvegicus. As to the kind of experiment: Toxicity in rat assessed as unbound brain concentration at 45 mg/kg, po administered as single dose. The format is organism-based. Conditions: in vivo.
Data set [14] deals with Canis familiaris. Put plainly: Unbound Cmax in dog plasma at 5 mg/kg, po administered as single dose using spray dried dispersion formulation. It is filed as ADME, organism-based, Canis lupus familiaris. Conditions: in vivo.
Data set [15] concerns the target T2, Muscarinic acetylcholine receptor M1. Put plainly: Displacement of [3H]PT-1284 human muscarinic acetylcholine receptor M1 expressed in CHO cell membranes after 90 mins scintillation counting method.
In the next data set the test system is Mus musculus. Put plainly: In vivo agonist activity at muscarinic acetylcholine receptor M1 in C57BL/6 mouse assessed as unbound brain concentration required to show 2 fold increase in IP1 accumulation in striatum at 1 to 10 mg/kg, sc measured after 2 hrs. The format is organism-based. Put shortly:
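Cb,u giving a 2-fold rise in striatal IP1 in C57BL/6 mice, estimated by interpolation of individual-mouse IP1 versus free brain exposure data.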

The nature of data set [16]: Ratio of unbound Cmax in dog brain assessed as convulsions at 15 mg/kg, po administered as single dose to unbound brain concentration for agonist activity at muscarinic acetylcholine receptor M1 in C57BL/6 mouse assessed as required to show 2 fold increase in IP1 accumulation in striatum at 1 to 10 mg/kg, sc. It is filed as organism-based.

Sequence of Muscarinic acetylcholine receptor M3 (P20309 whole entry): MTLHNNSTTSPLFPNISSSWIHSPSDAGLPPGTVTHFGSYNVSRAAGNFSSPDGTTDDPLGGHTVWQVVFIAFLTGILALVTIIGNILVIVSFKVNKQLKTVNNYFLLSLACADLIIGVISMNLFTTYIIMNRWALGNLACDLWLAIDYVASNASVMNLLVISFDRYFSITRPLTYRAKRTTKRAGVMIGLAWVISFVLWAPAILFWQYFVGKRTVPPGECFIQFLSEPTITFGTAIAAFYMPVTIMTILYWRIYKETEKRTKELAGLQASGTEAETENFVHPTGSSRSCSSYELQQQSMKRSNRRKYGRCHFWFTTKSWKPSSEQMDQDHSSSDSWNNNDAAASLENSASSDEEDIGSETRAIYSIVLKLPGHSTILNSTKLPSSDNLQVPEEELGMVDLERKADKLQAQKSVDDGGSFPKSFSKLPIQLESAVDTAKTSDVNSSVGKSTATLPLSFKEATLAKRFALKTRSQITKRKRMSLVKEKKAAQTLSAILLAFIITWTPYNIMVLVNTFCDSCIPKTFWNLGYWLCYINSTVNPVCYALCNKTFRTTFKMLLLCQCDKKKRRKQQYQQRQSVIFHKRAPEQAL

As for `Cc1cc2c(cc1Cc1ccc(-c3cocn3)cc1)C(=O)N([C@H]1CCOC[C@@H]1O)C2`, the free fraction (fraction unbound) in data set [1] turned out to be 0.013. Moreover, the figures for the Activity entry (in data set [2]; in the data set on Canis familiaris [4]; in data set [5]) were “Not Active”, “Toxic” and 23%, respectively. Further, the half-maximal effective concentration (EC50) in data set [3] was greater than 10000 nM. The KA in data set [6] was determined as 1.3 µM. The “log(activity)” value in data set [7] is listed as 2.9. Besides, the Ratio in data set [8] was determined as 100. Besides, the “Drug uptake(free)” value in the data set with Brain is 3.8 nM; in the data set on Rattus norvegicus [13], 460 to 760 nM; with Mus musculus, 22 nM. In addition, in the data set with Rattus norvegicus [9], the result was Active. Also, the entries for the “Cp(f)” value with Plasma [10] and in the data set with Plasma [11] were 66 nM and 200 nM, respectively. The compound also displayed a fAUC in the data set on Rattus norvegicus [12] of 1.048 µM·h. The compound further showed a fCmax with Canis familiaris [14] of 446 nM. The same compound displayed a Ki in data set [15] of 16 nM. Moreover, the selectivity ratio in data set [16] was determined as 15.
